Test results: ChEMBL document CHEMBL4325907, “Diaryl hydroxylamines as pan or dual inhibitors of indoleamine 2,3-dioxygenase-1, indoleamine 2,3-dioxygenase-2 and tryptophan dioxygenase” (Eur J Med Chem, 2019)
Active and inactive are the calls of the source. No cut-off for these calls is given here.

Experiments:
[1] = molecular target: T1, Indoleamine 2,3-dioxygenase 1 (Homo sapiens, UniProt P14902); assay: Inhibition of IDO1 (unknown origin) at 100 uM using L-tryptophan as substrate by spectrophotometric method relative to control
Target sequence in this assay (P14902 whole entry, looked up): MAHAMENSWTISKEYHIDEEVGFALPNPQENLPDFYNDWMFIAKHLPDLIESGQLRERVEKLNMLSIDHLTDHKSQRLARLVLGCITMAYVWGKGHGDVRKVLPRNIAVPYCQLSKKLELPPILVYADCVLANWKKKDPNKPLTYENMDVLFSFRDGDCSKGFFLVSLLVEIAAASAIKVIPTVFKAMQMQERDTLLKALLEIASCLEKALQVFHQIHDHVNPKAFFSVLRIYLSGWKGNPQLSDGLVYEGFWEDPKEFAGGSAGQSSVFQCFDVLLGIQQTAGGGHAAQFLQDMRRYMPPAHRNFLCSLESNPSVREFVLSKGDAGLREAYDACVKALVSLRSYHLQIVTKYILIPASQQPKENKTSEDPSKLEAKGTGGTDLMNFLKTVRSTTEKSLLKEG

[2] = molecular target: T2, Indoleamine 2,3-dioxygenase 2 (Homo sapiens) (UniProt Q6ZQW0); assay: Inhibition of IDO2 (unknown origin) at 100 uM using L-tryptophan as substrate by spectrophotometric method relative to control
T2 sequence (whole entry): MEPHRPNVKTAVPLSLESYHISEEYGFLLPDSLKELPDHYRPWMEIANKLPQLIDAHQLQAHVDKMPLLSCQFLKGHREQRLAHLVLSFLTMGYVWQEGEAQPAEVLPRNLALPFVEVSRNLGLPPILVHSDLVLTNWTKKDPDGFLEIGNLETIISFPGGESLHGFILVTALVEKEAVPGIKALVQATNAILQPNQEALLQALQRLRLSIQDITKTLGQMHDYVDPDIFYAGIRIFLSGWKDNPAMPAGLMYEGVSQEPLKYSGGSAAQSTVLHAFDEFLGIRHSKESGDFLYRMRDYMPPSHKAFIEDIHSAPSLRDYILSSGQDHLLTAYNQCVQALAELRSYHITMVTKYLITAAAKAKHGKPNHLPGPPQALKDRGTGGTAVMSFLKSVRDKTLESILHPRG

[3] = molecular target: T3, Tryptophan 2,3-dioxygenase (Homo sapiens, UniProt P48775); assay: Inhibition of TDO (unknown origin) at 100 uM using L-tryptophan as substrate by spectrophotometric method relative to control
Target sequence in this assay (P48775 whole entry, looked up): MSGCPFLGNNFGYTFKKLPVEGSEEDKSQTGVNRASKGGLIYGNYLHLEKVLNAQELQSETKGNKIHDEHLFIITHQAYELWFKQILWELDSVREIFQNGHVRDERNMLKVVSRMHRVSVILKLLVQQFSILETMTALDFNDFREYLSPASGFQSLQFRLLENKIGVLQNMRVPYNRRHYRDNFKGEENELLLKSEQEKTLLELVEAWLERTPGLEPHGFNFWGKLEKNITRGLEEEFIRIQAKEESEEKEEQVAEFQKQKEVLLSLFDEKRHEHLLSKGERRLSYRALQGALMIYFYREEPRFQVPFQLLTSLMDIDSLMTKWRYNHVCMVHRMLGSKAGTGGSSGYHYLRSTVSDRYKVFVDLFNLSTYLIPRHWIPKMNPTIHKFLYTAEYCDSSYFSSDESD

[4] = molecular target: T1, Indoleamine 2,3-dioxygenase 1; assay: Inhibition of IDO1 (unknown origin) using L-tryptophan as substrate by spectrophotometric method
Target sequence in this assay (P14902 whole entry): as the sequence (P14902 whole entry, looked up) above

[5] = molecular target: T1, Indoleamine 2,3-dioxygenase 1; assay: Inhibition of IDO1 in human HeLa cells using L-tryptophan as substrate after 20 hrs; assay type: cell-based
Method in brief: (§1)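 HeLa cells (endogenous human IDO1) were induced with 100 ng/mL IFNγ for 24 h at 100 μM Trp. T-REx cells carried tet-regulated human TDO (2 ng/mL doxycycline, 24 h, 100 μM Trp) or mouse IDO2 (doxycycline plus 8 mM 5-aminolevulinic acid, 20 μM hemin, 4 mM Trp, 48 h). After induction, compound serial dilutions were added in medium with final Trp 100 μM (IDO1/TDO) or 2 mM (IDO2) for 20 h at 37 °C. Read-out was TCA fixation, 65 °C hydrolysis, then p-dimethylaminobenzaldehyde colour.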
Target sequence in this assay (P14902 whole entry): as the sequence (P14902 whole entry, looked up) above

[6] = molecular target: T4, Indoleamine 2,3-dioxygenase 2 (Mus musculus, UniProt Q8R0V5); assay: Inhibition of mouse IDO2 expressed in human T-REx cells using L-tryptophan as substrate after 20 hrs; assay type: cell-based; method in brief: as §1
T4 sequence (Q8R0V5 whole entry): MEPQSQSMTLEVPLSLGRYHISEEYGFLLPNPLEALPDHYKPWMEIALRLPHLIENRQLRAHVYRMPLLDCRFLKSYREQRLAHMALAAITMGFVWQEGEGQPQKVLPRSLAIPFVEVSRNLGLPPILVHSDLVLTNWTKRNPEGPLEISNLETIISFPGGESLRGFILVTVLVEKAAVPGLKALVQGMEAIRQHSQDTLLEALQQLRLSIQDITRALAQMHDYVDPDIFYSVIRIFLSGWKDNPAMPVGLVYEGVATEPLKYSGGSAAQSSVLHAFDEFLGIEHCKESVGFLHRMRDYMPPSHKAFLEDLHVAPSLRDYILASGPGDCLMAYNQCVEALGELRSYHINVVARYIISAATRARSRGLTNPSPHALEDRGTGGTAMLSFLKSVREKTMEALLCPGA

[7] = molecular target: T3, Tryptophan 2,3-dioxygenase; assay: Inhibition of human TDO expressed in human T-REx cells using L-tryptophan as substrate after 20 hrs; assay type: cell-based; method in brief: as §1
Target sequence in this assay (P48775 whole entry): as the sequence (P48775 whole entry, looked up) above

[8] = Cytotoxicity against human HeLa cells assessed as cell viability up to 100 uM relative to control; assay type: cell-based; conditions: read-out: Activity
[9] = molecular target: T3, Tryptophan 2,3-dioxygenase; assay: Inhibition of TDO (unknown origin) using L-tryptophan as substrate by spectrophotometric method
Target sequence in this assay (P48775 whole entry): as the sequence (P48775 whole entry, looked up) above

[10] = Selectivity ratio of IC50 for inhibition of mouse IDO2 expressed in human T-REx cells to IC50 for inhibition of IDO1 in human HeLa cells; assay type: cell-based; method in brief: as §1
Homo sapiens [11] = species: Homo sapiens; assay: Selectivity ratio of IC50 for inhibition of mouse IDO2 expressed in human T-REx cells to IC50 for inhibition of human TDO expressed in human T-REx cells; assay type: cell-based; method in brief: as §1
Homo sapiens [12] = species: Homo sapiens; assay: Selectivity ratio of IC50 for inhibition of IDO2 (unknown origin) to IC50 for inhibition of IDO1 (unknown origin)
Homo sapiens [13] = species: Homo sapiens; assay: Selectivity ratio of IC50 for inhibition of TDO (unknown origin) to IC50 for inhibition of IDO1 (unknown origin)
[14] = molecular target: T5, Indoleamine 2,3-dioxygenase 2 (Homo sapiens, UniProt Q6ZQW0); assay: Inhibition of IDO2 (unknown origin) using L-tryptophan as substrate by spectrophotometric method
T5 sequence (Q6ZQW0 whole entry): T2 sequence (whole entry)

Homo sapiens [15] = species: Homo sapiens; assay: Selectivity ratio of IC50 for inhibition of human TDO expressed in human T-REx cells to IC50 for inhibition of IDO1 in human HeLa cells; assay type: cell-based; method in brief: as §1
[16] = molecular target: T1, Indoleamine 2,3-dioxygenase 1; assay: Inhibition of IDO1 in human HeLa cells at IC50 using L-tryptophan as substrate after 24 hrs in presence of 100% human serum by LC-MS/MS analysis; assay type: cell-based
Target sequence in this assay (P14902 whole entry, looked up): as the sequence (P14902 whole entry, looked up) above

IC50 ([5]; hela) [µM]	Structure (SMILES)	inhibition [1] [%]	inhibition [2] [%]	inhibition [3] [%]	IC50 [4] [µM]	IC50 [5] [µM]	IC50 [6] [µM]	IC50 [7] [µM]	viability [8] [%]	IC50 [9] [µM]	Ratio IC50 [10]	Ratio IC50 (Homo sapiens [11])	Ratio IC50 (Homo sapiens [12])	Ratio IC50 (Homo sapiens [13])	IC50 [14] [µM]	Ratio IC50 (Homo sapiens [15])	inhibition [16]
–	NOC(c1ccccc1)c1ccc(F)cc1F (centres undefined)	> 95	46	90.3	7	1.21	18.9	6.37	60	–	–	–	–	–	–	–	–
–	NOC(c1ccccc1)C1CCCCC1 (centres undefined)	76	88.6	43.6	–	21	40.2	2770	≥ 80	–	–	–	–	–	–	–	–
–	NOC(c1ccc(Cl)cc1)c1ccc(Cl)cc1	> 95	69.3	> 95	3	1.09	12.5	4.53	≥ 80	2	–	–	–	–	–	–	–
1.73	NOC(c1ccccc1)c1cccc(C(F)(F)F)c1 (centres undefined)	18	–	> 95	–	–	24.7	13.6	≥ 80	12	–	–	–	–	–	–	–
–	NOC(CCc1cccc(Cl)c1)c1ccccc1 (centres undefined)	> 95	78.1	93.1	7	6.74	20.5	58.7	≥ 80	–	–	–	–	–	–	–	–
–	NOC(c1ccccc1)c1ccsc1 (centres undefined)	83	76.5	93.3	–	3.36	49.9	4.41	≥ 80	–	10	10	–	–	–	–	–
–	NS(=O)(=O)NCCNc1nonc1C(=NO)Nc1ccc(F)c(Br)c1 [EPACADOSTAT]	–	–	–	–	–	18.9	25.2	≥ 80	–	–	–	–	–	–	–	–
–	NOC(CCCC(=O)Nc1ccccc1)c1cccc(Cl)c1 (centres undefined)	> 95	84.3	75.5	3	1.43	36.1	123	≥ 80	–	–	–	> 20	> 20	–	–	–
–	NOC(c1ccccc1)c1cc(F)cc(F)c1 (centres undefined)	> 95	83	92.6	4	0.357	8.75	3.48	≥ 80	–	–	–	–	–	–	–	–
–	NOC(c1ccccc1)c1ccccc1Cl (centres undefined)	> 95	> 95	89.8	18	2.48	10.7	21.8	≥ 80	–	5 to 10	–	–	–	25	5 to 10	–
–	NOC(c1ccccc1)c1cc(Cl)cc(Cl)c1 (centres undefined)	> 95	69.8	83.4	2	0.87	8.66	5.7	≥ 80	–	–	–	–	–	–	–	Active
–	NOC(c1ccccc1)c1ccc(Cl)cc1Cl (centres undefined)	> 95	73	> 95	4	1.99	7.68	4.82	≥ 80	6	–	–	–	–	–	–	inactive
–	NOC(c1ccccc1)c1ccc(Cl)c(Cl)c1 (centres undefined)	> 95	> 95	> 95	2	1.91	19.5	8.11	≥ 80	4	–	–	–	–	32	–	–
